Measured values as given in article PMC7614804 (Journal of medicinal chemistry, 2022).

What was measured:
Pa MurB [1] = target: T1, Pa MurB (Pseudomonas aeruginosa, UniProt Q9HZM7); experiment: Surface plasmon resonance; assay type: binding
T1 sequence (Q9HZM7 1-339): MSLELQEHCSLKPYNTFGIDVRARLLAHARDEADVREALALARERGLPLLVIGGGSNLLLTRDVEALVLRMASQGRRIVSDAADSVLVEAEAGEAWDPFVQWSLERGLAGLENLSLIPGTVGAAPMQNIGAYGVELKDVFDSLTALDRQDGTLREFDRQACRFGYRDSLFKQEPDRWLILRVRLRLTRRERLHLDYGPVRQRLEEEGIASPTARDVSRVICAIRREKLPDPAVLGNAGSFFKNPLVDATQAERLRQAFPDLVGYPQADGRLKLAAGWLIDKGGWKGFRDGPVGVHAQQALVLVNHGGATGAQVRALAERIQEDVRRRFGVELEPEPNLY
Procedure, shortened: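 Pa MurB amine-coupled to a CM5 chip. Running buffer: 10 mM NaPO4 pH 7, 150 mM NaCl, 2% DMSO, 25 °C. Each test compound at 1 mM in running buffer was injected for 30 s at […], with 320 s dissociation. Each was run twice, in reverse orders, with solvent correction. Response units were compared visually with those of the initial pyrazole fragment hit.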

Pa MurB [2] = target: T1, Pa MurB; experiment: Isothermal titration calorimetry; assay type: binding
Procedure, shortened: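 ITC at 25 °C. Pa MurB was dialysed overnight at 4 °C into 25 mM Tris-HCl pH 8.0, 150 mM NaCl; cell and syringe solutions were in the same buffer with 5% DMSO final. Usually 50 μM MurB with 3.0 mM fragment; some runs used 1.0 or 0.5 mM ligand or 200 μM MurB. A 0.4 μL first injection was discarded, then 28 × 1.5 μL every 120 s. One-site fit; LE = −(RTlnKd)/heavy atoms, in kcal/mol per heavy atom.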

[3] = Table 5, RU of compound at 1.0 mM compared with RU of fragment 4, n = 2
[4] = Table 4, RU of fragment at 1 mM compared with RU of fragment 4, n = 2
[5] = Table 5, LE = −(RTlnKd)/(number of heavy atoms)
[6] = Table 6, RU of fragment at 1.0 mM compared with RU of fragment 4, n = 2
[7] = Table 6, LE = −(RTlnKd)/(number of heavy atoms)
[8] = Table 3, RU of fragment at 1 mM compared with RU of fragment 4, n = 2
[9] = Table 3, LE = –(RTlnKd)/(number of heavy atoms)
[10] = Table 4, LE = −(RTlnKd)/(number of heavy atoms)
[11] = Kd(μM) ITC, Table 4, 50 μM MurB, 3.0 mM fragment, fragment 41: 200 μM MurB

For `Cc1cc(C(=O)O)c(C)n1-c1ccc(Cl)cc1` [Fragment 50], the “SPR RU>RUf4 1.0 mM” value (Pa MurB [1]; [3]) was “no”.
With `COc1ccc(-n2ncc(C(=O)O)c2C(F)(F)F)cc1` [Fragment 35] the “SPR RU>RUf4 1.0 mM” value (Pa MurB [1]; [4]) was “no”.
An LE (Pa MurB [2]; [5]) of 0.32 kcal/mol per heavy atom was found for `Cc1cc(Cl)c(Cl)cc1-n1c(C)cc(C(=O)O)c1C(F)(F)F` [Fragment 54] in this work.
In the case of `O=C(NS(=O)(=O)c1ccccc1)c1cnn(-c2ccccc2)c1C(F)(F)F` [Fragment 60], the “SPR RU>RUf4 1.0 mM” value (Pa MurB [1]; [6]) is reported as “yes”, the Kd (Pa MurB [2]; Kd (ITC)) is reported as 320 ± 60 µM and the Kd (Pa MurB [2]; Kd(μM) ITC, Table 6, 50 μM Pa MurB, 3.0 mM fragment) is reported as 324 ± 59 µM. The LE (Pa MurB [2]; [7]) was 0.18 kcal/mol per heavy atom.
For `Cc1cc(C(=O)O)c(C)n1-c1ccccc1` [Fragment 20], the “SPR RU>RUf4 1.0 mM” value (Pa MurB [1]; [8]) was “yes” and the LE (Pa MurB [2]; [9]) was 0.34 kcal/mol per heavy atom.
With `Cc1cccc(C)c1-n1ncc(C(=O)NS(=O)(=O)c2ccccc2)c1C(F)(F)F` [Fragment 62] the “SPR RU>RUf4 1.0 mM” value (Pa MurB [1]; [6]) was “yes” and the LE (Pa MurB [2]; [7]) was 0.22 kcal/mol per heavy atom.
With `O=C(O)c1cnn(-c2ccc(Cl)c(Cl)c2)c1C(F)(F)F` [Fragment 43, 1-(3,4-Dichlorophenyl)-5-(trifluoromethyl)-1H-pyrazole-4-carboxylic Acid] the “SPR RU>RUf4 1.0 mM” value (Pa MurB [1]; [4]) was “yes” and the LE (Pa MurB [2]; [10]) was 0.31 kcal/mol per heavy atom.
For `Cc1cccc(-n2ncc(C(=O)O)c2C(F)(F)F)c1C` [Fragment 38], the “SPR RU>RUf4 1.0 mM” value (Pa MurB [1]; [4]) was “yes”, the Kd (Pa MurB [2]; [11]) was 99 ± 7.2 µM and the LE (Pa MurB [2]; [10]) was 0.27 kcal/mol per heavy atom.
`Cc1nc(C(=O)O)c(C)n1-c1ccccc1` [Fragment 21] was tested, and the “SPR RU>RUf4 1.0 mM” value (Pa MurB [1]; [8]) was “no”.
For `Cc1cc([N+](=O)[O-])ccc1-n1ncc(C(=O)O)c1C(F)(F)F` [Fragment 36], the “SPR RU>RUf4 1.0 mM” value (Pa MurB [1]; [4]) was “yes”, the Kd (Pa MurB [2]; [11]) was 208 ± 28 µM and the LE (Pa MurB [2]; [10]) was 0.23 kcal/mol per heavy atom.
In the case of `Cc1ccc(C)c(-n2ncc(C(=O)O)c2C(F)(F)F)c1` [Fragment 40], the “SPR RU>RUf4 1.0 mM” value (Pa MurB [1]; [4]) is reported as “yes” and the LE (Pa MurB [2]; [10]) is reported as 0.26 kcal/mol per heavy atom.
`Cc1cc(C(=O)O)c(C)n1-c1cccc(Cl)c1` [Fragment 49] was tested, and the “SPR RU>RUf4 1.0 mM” value (Pa MurB [1]; [3]) was “yes”.
With `Cc1cc(C(=O)O)c(C)n1-c1ccc(Cl)c(Cl)c1` [Fragment 48] the “SPR RU>RUf4 1.0 mM” value (Pa MurB [1]; [3]) was “no” and the LE (Pa MurB [2]; [5]) was 0.33 kcal/mol per heavy atom.
For `Cc1cccc(C)c1-n1c(C)cc(C(=O)O)c1C` [Fragment 47], the “SPR RU>RUf4 1.0 mM” value (Pa MurB [1]; [3]) was “no” and the LE (Pa MurB [2]; [5]) was 0.32 kcal/mol per heavy atom.
With `Cc1ccccc1-n1c(C)cc(C(=O)O)c1C` [Fragment 46] the “SPR RU>RUf4 1.0 mM” value (Pa MurB [1]; [3]) was “yes” and the LE (Pa MurB [2]; [5]) was 0.34 kcal/mol per heavy atom.
An LE (Pa MurB [2]; [10]) of 0.31 kcal/mol per heavy atom was found for `Cc1cccc(C)c1-n1ncc(C(=O)O)c1C(F)(F)F` [Fragment 41] in this work.
With `Cc1c(-n2c(C)cc(C(=O)O)c2C(F)(F)F)ccc(Cl)c1Cl` [Fragment 55] the “SPR RU>RUf4 1.0 mM” value (Pa MurB [1]; [3]) was “yes” and the LE (Pa MurB [2]; [5]) was 0.31 kcal/mol per heavy atom.
A Kd (Pa MurB [2]; Kd (ITC)) of 208 ± 15 µM and an LE (Pa MurB [2]; [9]) of 0.28 kcal/mol per heavy atom were found for `Cc1c(C(=O)O)cc(CCO)n1-c1ccccc1` [Fragment 23] in this work.
In the case of `Cc1cc(C(=O)O)c(C(F)(F)F)n1-c1ccccc1` [Fragment 22], the “SPR RU>RUf4 1.0 mM” value (Pa MurB [1]; [8]) is reported as “yes” and the LE (Pa MurB [2]; [9]) is reported as 0.28 kcal/mol per heavy atom.
With `O=C(O)c1cnn(-c2c(Cl)cccc2Cl)c1C(F)(F)F` [Fragment 42] the “SPR RU>RUf4 1.0 mM” value (Pa MurB [1]; [4]) was “yes”, the Kd (Pa MurB [2]; [11]) was 60.2 ± 4.4 µM and the LE (Pa MurB [2]; [10]) was 0.29 kcal/mol per heavy atom.
With `O=C(O)c1cnn(-c2ccccc2Cl)c1C(F)(F)F` [Fragment 30] the “SPR RU>RUf4 1.0 mM” value (Pa MurB [1]; [4]) was “yes” and the LE (Pa MurB [2]; [10]) was 0.27 kcal/mol per heavy atom.
An LE (Pa MurB [2]; [5]) of 0.33 kcal/mol per heavy atom was found for `Cc1c(-n2c(C)cc(C(=O)O)c2C)ccc(Cl)c1Cl` [Fragment 52] in this work.
`Cc1ccccc1-n1c(C)cc(C(=O)O)c1C(F)(F)F` [Fragment 53] was tested, and the “SPR RU>RUf4 1.0 mM” value (Pa MurB [1]; [3]) was “yes” and the LE (Pa MurB [2]; [5]) was 0.30 kcal/mol per heavy atom.
`Cc1cc(Cl)c(Cl)cc1-n1ncc(C(=O)O)c1C(F)(F)F` [Fragment 44] was tested, and the “SPR RU>RUf4 1.0 mM” value (Pa MurB [1]; [3]) was “yes” and the LE (Pa MurB [2]; [5]) was 0.35 kcal/mol per heavy atom.
`Cc1ccc(-n2ncc(C(=O)O)c2C(F)(F)F)c(C)c1` [Fragment 39] was tested, and the “SPR RU>RUf4 1.0 mM” value (Pa MurB [1]; [4]) was “yes”, the Kd (Pa MurB [2]; [11]) was 85.5 ± 8 µM and the LE (Pa MurB [2]; [10]) was 0.28 kcal/mol per heavy atom.
An LE (Pa MurB [2]; [5]) of 0.33 kcal/mol per heavy atom was found for `Cc1cc(Cl)c(Cl)cc1-n1c(C)cc(C(=O)O)c1C` [Fragment 51] in this work.
In the case of `CS(=O)(=O)NC(=O)c1cnn(-c2ccccc2)c1C(F)(F)F` [Fragment 59], the “SPR RU>RUf4 1.0 mM” value (Pa MurB [1]; [6]) is reported as “no”.
With `Cc1c(-n2ncc(C(=O)O)c2C(F)(F)F)ccc(Cl)c1Cl` [Fragment 45] the “SPR RU>RUf4 1.0 mM” value (Pa MurB [1]; [3]) was “yes” and the LE (Pa MurB [2]; [5]) was 0.32 kcal/mol per heavy atom.
With `O=C(O)c1cnn(-c2ccccc2Br)c1C(F)(F)F` [Fragment 31] the “SPR RU>RUf4 1.0 mM” value (Pa MurB [1]; [4]) was “yes” and the LE (Pa MurB [2]; [10]) was 0.29 kcal/mol per heavy atom.
For `Cc1ccccc1-n1ncc(C(=O)O)c1C(F)(F)F` [Fragment 32], the “SPR RU>RUf4 1.0 mM” value (Pa MurB [1]; [4]) was “yes” and the LE (Pa MurB [2]; [10]) was 0.31 kcal/mol per heavy atom.
An LE (Pa MurB [2]; [7]) of 0.22 kcal/mol per heavy atom was found for `Cc1cc(Cl)c(Cl)cc1-n1ncc(C(=O)NS(=O)(=O)c2ccccc2)c1C(F)(F)F` [Fragment 64] in this work.
In the case of `Cc1c(C(=O)O)nnn1-c1ccccc1` [Fragment 19], the “SPR RU>RUf4 1.0 mM” value (Pa MurB [1]; [8]) is reported as “no”, the Kd (Pa MurB [2]; Kd(μM) ITC, Table 3, 50 μM MurB, 3.0 mM fragment) is reported as 877 ± 154 µM and the LE (Pa MurB [2]; [9]) is reported as 0.28 kcal/mol per heavy atom.
